Results on 1 compound are retold here after ChEMBL document CHEMBL3352559, “Synthesis and pharmacological investigation of aralkyl diamine derivatives as potential triple reuptake inhibitors” (Eur J Med Chem, 2014).

What is called inhibition is the relative decrease from the control value, in per cent. High values mean a strong effect, low ones a weak effect. As usually defined, the AUC is the area under the concentration-time curve, a measure of exposure. The low end stands for low exposure, the high end for high exposure. As a reminder, the MRT is the average time that molecules of a dose stay in the body.

The target in series [1] is 5-hydroxytryptamine receptor 5A (Homo sapiens) (UniProt P47898). Nature of the series: Displacement of [3H]LSD from human 5-HT5A receptor at 10 uM relative to control. In a few lines: (§1)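 Outsourced CNS panel of 55 receptor binding assays run by Cerep. Compound tested at 10 μM, the default primary-binding concentration, with inhibition expressed relative to control. Inhibition above 50% taken as a significant effect.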
5-hydroxytryptamine receptor 5A (Homo sapiens), sequence (P47898 whole entry): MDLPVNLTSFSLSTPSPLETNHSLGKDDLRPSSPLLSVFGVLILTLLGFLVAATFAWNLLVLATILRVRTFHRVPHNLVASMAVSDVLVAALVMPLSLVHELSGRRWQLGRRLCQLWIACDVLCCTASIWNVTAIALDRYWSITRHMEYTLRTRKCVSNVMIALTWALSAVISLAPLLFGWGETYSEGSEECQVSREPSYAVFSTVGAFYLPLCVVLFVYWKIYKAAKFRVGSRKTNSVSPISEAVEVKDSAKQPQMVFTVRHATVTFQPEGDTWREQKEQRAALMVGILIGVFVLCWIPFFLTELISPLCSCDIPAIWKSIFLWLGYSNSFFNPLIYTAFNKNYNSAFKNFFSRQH
On the technique in general: Loss of bound radioactivity is the signal in a displacement assay; it reports binding, not function.

Series [2] is described as follows: AUC (0 to time) in Sprague-Dawley rat at 0.5 mg/kg, iv. It counts as ADME, organism-based. Also on record: dose 0.5 mg/kg, route intravenous. The conditions noted are these: plasma. In a few lines: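 Male SD rats, fasted overnight until 6 h post-dose. PO group received single 2 mg/kg with heparinized blood sampled at 5, 15, 30 min, 1, 2, 4, 8, 24 h. IV group received single 0.5 mg/kg via femoral vein with sampling at 5, 15, 30 min, 1, 2, 4 h. Plasma stored at -40 °C, quantified by LC/MS/MS; 24 rats per group.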

Series [3] has as its target Vasopressin V1a receptor (Homo sapiens) (UniProt P37288). As to the kind of experiment: Displacement of [3H]AVP from human V1a receptor at 10 uM relative to control. In a few lines: as §1
Series [4] can be described thus: Ratio of drug level in Sprague-Dawley rat brain to plasma at 0.5 mg/kg iv after 0.50 hrs. It counts as ADME, organism-based. Also on record: dose 0.5 mg/kg, route intravenous. Conditions: read-out: BPR.
In series [5] the target is Adrenergic receptor alpha-2 (Homo sapiens) (UniProt P08913+P18825+P18089). Nature of the series: Displacement of [3H]-RX-821002 from alpha-2 adrenergic receptor (unknown origin) at 10 uM relative to control. It counts as protein assay. Summed up: as §1
Series [6] is described as follows: Drug uptake in Sprague-Dawley rat plasma at 0.5 mg/kg iv after 4 hrs. It counts as ADME, organism-based. Also on record: dose 0.5 mg/kg, route intravenous. Summed up:
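Male SD rats, fasted overnight until 6 h post-dose; single 0.5 mg/kg femoral-vein injection; blood drawn into heparin at 5, 15, 30 min, 1, 2 and 4 h; plasma stored at -40 °C; drug levels by LC/MS/MS; noncompartmental parameters.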

Series [7] can be described thus: Acute toxicity in KM mouse assessed as survival at 600 mg/kg, po up to 14 days (reference value: 100%). It is filed as organism-based. On the set-up: dose 600 mg/kg, route oral. The conditions noted are these: in vivo.
The nature of series [8]: Mean residence time in Sprague-Dawley rat at 2 mg/kg, po. It is filed as ADME, organism-based. Also on record: dose 2 mg/kg, route oral. Conditions: in vivo.
In series [9] the target is 5-hydroxytryptamine receptor 7 (Homo sapiens) (UniProt P34969). As to the kind of experiment: Displacement of [3H]LSD from human 5-HT7 receptor at 10 uM relative to control. In a few lines: as §1
5-hydroxytryptamine receptor 7 (Homo sapiens), sequence (P34969 whole entry): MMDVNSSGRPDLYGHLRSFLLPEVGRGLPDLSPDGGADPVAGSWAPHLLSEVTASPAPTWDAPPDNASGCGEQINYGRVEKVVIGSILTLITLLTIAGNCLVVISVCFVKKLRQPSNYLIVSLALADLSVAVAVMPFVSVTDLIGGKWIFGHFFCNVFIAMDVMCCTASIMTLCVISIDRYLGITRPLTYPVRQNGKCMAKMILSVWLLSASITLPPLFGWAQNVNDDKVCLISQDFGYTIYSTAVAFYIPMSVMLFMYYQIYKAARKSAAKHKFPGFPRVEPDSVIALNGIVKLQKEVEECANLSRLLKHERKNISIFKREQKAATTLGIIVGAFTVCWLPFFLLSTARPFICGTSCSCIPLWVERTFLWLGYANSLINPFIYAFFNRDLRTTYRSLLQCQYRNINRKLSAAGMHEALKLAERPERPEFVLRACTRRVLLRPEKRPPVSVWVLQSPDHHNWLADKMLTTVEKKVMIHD

Vasopressin V1a receptor (Homo sapiens), sequence (P37288 whole entry, looked up): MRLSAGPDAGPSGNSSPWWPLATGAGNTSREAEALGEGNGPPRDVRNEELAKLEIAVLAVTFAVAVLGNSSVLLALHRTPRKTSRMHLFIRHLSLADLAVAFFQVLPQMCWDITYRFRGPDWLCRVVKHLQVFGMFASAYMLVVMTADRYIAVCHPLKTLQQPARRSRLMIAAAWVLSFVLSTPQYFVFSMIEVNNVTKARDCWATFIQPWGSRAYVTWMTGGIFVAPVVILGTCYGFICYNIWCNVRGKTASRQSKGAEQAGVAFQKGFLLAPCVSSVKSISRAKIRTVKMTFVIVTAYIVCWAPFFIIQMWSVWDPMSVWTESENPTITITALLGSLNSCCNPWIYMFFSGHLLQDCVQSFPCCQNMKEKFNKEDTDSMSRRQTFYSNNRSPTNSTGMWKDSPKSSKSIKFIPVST

In the case of `CN(C)CCC(c1ccc(Cl)c(Cl)c1)N1CCOCC1` (centres undefined), the inhibition amounted to 1.4% in series [1], 3.3% in series [3], 9.6% in series [5] and 8.9% in series [9]. The compound further gave an AUC in [2] of 78.6 ng·h/mL. Moreover, the Kp at 0.5 h in series [4] was 12.3. Further, the concentration at 4 h in series [6] is 3.7 ng/mL. In addition, the survival at 336 h in series [7] worked out at 80%. In series [8], the MRT is 3.05 h.
